What was measured:
[1] = molecular target: T1, untagged ATAD2 BD (Homo sapiens, UniProt Q6PL18); test: Size exclusion chromatography; assay type: binding; conditions: molar ratio 1:1
T1 sequence (Q6PL18 981-1108): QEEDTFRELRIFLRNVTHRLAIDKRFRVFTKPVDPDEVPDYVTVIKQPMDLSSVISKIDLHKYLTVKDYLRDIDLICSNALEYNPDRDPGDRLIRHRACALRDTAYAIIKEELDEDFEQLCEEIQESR

[2] = molecular target: T2, FLAG tagged ATAD2 (342 - 1390) (Homo sapiens, UniProt Q6PL18); test: AlphaScreen, ATAD2 construct including the ATPase domain; assay type: binding; conditions: larger ATAD2 construct including the ATPase domain
T2 sequence (Q6PL18 342-1390): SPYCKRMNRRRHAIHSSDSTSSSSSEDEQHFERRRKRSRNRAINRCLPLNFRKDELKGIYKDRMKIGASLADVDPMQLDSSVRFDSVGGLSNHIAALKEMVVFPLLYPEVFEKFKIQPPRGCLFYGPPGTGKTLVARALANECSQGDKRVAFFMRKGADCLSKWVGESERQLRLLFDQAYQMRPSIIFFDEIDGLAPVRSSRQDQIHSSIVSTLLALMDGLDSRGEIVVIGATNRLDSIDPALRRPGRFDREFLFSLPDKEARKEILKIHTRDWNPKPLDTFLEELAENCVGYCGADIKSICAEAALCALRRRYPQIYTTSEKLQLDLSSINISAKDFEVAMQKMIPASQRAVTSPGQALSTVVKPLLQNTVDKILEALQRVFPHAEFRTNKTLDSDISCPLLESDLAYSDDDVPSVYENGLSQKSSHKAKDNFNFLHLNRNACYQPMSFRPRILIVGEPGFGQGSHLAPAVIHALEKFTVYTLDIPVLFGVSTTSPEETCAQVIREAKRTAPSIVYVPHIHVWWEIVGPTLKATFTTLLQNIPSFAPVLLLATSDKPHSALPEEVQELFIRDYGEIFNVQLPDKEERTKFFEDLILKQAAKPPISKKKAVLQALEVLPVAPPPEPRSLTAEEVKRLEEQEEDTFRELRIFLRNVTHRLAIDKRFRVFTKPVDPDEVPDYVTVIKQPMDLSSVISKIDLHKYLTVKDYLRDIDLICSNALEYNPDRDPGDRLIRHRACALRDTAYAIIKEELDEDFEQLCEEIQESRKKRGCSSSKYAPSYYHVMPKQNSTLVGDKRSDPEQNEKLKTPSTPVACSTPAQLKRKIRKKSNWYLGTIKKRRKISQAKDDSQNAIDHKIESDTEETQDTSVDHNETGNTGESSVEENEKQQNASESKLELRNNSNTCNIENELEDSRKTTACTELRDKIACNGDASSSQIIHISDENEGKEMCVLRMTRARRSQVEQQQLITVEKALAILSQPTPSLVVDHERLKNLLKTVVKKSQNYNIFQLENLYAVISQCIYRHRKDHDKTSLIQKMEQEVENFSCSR
Procedure, shortened: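 Binding competition between ATAD2 and an acetylated histone H4 peptide, read by AlphaScreen over increasing test compound concentrations. Signals were normalized, plotted against dose and fitted to a four-parameter logistic equation to give potency.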

[3] = Permeability; assay type: in vitro ADME; conditions: Caco-2 assay
[4] = system: ATAD2 target genes in MCF7 cells; test: Gene expression study with quantitative PCR; assay type: cell-based; conditions: MCF7, 24 h, up to 6.67 µM
[5] = molecular target: T3, ATAD2 (Homo sapiens, UniProt Q6PL18); test: BROMOscan; assay type: binding
T3 sequence (Q6PL18 981-1108 limits assumed): T1 sequence (Q6PL18 981-1108)

[6] = molecular target: T4, tag-free ATAD2 (Homo sapiens, UniProt Q6PL18); test: Native mass spectrometry; assay type: binding; conditions: 10 μM ATAD2 BD, 5 μM compound
T4 sequence (Q6PL18 981-1108): T1 sequence (Q6PL18 981-1108)

[7] = molecular target: T5, GFP-tagged full-length wild type ATAD2 in MCF7 cells (Homo sapiens, UniProt Q6PL18); test: Fluorescence recovery after photobleaching; assay type: cell-based
T5 sequence (Q6PL18 1-1390): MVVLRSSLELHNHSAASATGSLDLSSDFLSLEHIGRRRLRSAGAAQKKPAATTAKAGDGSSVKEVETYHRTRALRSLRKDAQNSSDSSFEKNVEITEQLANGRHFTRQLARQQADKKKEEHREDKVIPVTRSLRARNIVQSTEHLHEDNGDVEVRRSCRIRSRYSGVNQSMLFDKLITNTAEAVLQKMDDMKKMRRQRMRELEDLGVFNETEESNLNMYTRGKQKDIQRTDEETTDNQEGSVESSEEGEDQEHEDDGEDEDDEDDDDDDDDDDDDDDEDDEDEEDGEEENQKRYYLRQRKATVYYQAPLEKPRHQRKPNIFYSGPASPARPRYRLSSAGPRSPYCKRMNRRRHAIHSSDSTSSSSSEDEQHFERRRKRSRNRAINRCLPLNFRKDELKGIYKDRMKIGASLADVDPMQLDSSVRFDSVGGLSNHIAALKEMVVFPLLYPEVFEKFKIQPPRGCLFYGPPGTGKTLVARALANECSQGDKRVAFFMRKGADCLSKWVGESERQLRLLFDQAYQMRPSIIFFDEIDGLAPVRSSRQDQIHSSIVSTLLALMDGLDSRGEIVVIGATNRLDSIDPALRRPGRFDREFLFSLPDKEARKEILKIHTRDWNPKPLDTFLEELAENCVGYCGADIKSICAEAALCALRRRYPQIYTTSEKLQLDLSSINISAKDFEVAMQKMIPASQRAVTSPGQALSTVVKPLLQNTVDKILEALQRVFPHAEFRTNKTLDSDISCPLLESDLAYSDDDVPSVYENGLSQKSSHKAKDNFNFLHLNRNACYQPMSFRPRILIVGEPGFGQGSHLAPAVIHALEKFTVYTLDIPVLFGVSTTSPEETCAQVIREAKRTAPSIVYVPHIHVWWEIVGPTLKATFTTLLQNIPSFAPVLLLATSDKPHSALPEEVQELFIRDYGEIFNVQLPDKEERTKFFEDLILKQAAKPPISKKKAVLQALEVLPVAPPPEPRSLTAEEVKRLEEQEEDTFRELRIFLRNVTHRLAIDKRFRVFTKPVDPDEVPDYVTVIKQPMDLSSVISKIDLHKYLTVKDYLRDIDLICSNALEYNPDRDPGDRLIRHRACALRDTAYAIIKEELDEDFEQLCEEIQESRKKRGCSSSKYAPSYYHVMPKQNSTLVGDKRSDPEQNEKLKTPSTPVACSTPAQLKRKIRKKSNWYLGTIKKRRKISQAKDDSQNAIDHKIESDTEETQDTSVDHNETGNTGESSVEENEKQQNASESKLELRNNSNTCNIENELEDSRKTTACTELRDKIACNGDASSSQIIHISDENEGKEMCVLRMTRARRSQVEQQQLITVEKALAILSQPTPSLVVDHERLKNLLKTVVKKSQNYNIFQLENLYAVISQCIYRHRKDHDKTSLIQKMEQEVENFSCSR
Procedure, shortened: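 MCF7 cells transfected with GFP-tagged full-length wild-type ATAD2; BD-mutant and ATPase-mutant constructs run as comparators. Cells treated with 1 μM test compound for 1 h, then a defined area photobleached. Half fluorescence recovery time measured in the bleached area from at least 15 cells per group, reported as mean with standard error of the mean.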

[8] = molecular target: T6, His-ATAD2 BD (Homo sapiens, UniProt Q6PL18); test: AlphaScreen binding competition assay, tetra-acetylated H4 peptide
T6 sequence (Q6PL18 981-1108): T1 sequence (Q6PL18 981-1108)
Procedure, shortened: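 Competition for binding of acetylated histone H4 N-terminal peptides to the ATAD2 bromodomain, titrated with increasing test compound. TR-FRET read-out for mono- and tetra-acetylated peptides; AlphaScreen read-out for the tetra-acetylated peptide. Normalized signals plotted against compound dose and fitted to a four-parameter logistic equation to obtain IC50.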

[9] = system: panel of 354 kinases; test: Kinase panel overall; assay type: biochemical, human
[10] = system: HMEC nontransformed mammary epithelial cells; test: Growth inhibition of nontransformed cells; assay type: cell-based; conditions: HMEC vs MCF7 and MDA-MB-231
[11] = molecular target: T7, GST-ATAD2 BD (Homo sapiens, UniProt Q6PL18); test: Microscale thermophoresis; assay type: binding; conditions: MST
T7 sequence (Q6PL18 981-1108): T1 sequence (Q6PL18 981-1108)
Procedure, shortened: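 Fluorescence-labeled GST-ATAD2 incubated with vehicle or increasing test compound concentrations. Thermophoresis traces recorded in real time. Averaged steady-state MST signals plotted against dose and fitted to a 1:1 binding model to derive KD.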

[12] = system: other members of the BD family; test: TSA bromodomain selectivity panel; assay type: binding; conditions: 10 μM
Procedure, shortened: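 Thermal shift assay across the bromodomain family. Melting curves of each bromodomain were acquired with 10 μM test compound or with vehicle. Compound effects were taken from the melting-curve comparison and mapped onto the bromodomain phylogenetic tree.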

permeability [3]: moderate permeability
Kd [5]: 0.115 µM
concentration of maximal on-target cellular activity ([7]; FRAP, MCF7): 1 µM
Recovery t1/2 ([7]; MCF7 cells, 1 μM for 1 h, mean ± SEM): 6.3 ± 1.2 s
IC50 [8]: 0.157 µM
inhibitory activity in kinase panel [9]: no inhibitory activity
Kd [11]: 0.085 µM
Compound: COc1cc(Cl)c(C(=O)N[C@@H](CN[C@H]2CC[C@@H](N)CC2)Cc2ccc(C#N)cc2)cc1-c1ccc(CN[C@H](C)c2ccc(C)cc2)o1 [BAY-850]
ATAD2 dimerisation in SEC elution profile [1]: compound-induced shift from the ATAD2-monomer to ATAD2-dimer form
inhibition of tetra-acetylated H4 peptide binding [2]: inhibited tetra-acetylated H4 peptide binding
expression of ATAD2 target genes [4]: did not affect the expression
binding to ATAD2 by native MS [6]: one BAY-850 molecule binds to an ATAD2 dimer
growth inhibition of nontransformed vs cancer cells [10]: similarly active on the nontransformed and cancer cells
effect on thermal stability of other BD family members [12]: not observed for other members of the BD family
